From PubChem
CHRM4 agonist = human M4 muscarinic receptor agonists, primary screen, CHO-K1 cells, Fluo-8 calcium fluorescence | Muscarinic acetylcholine receptor M4 (Homo sapiens), P08173 | CHO-K1 hM4/Gqi5; vehicle 0%, full acetylcholine response 100% | activation, % at 3 µM | hit rate 0.14% among 360,000 | AID 624127, 2012;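 active means activation above the run mean over all test wells plus 3 SD, cut at about 32% in these data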;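 further: peak over basal fluorescence ratio per well then scaled between controls; 0% = DMSO wells and 100% = acetylcholine at EC100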
CHRM4 antagonist = human M4 muscarinic receptor antagonists, primary screen, CHO cells, Fluo-8 calcium fluorescence; Muscarinic acetylcholine receptor M4 (Homo sapiens), P08173; CHO-hM4 cells, ACh EC80; inhibition, % at 3 µM; hit rate 0.73% among 360,000; AID 624125, 2012;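 active means inhibition above its plate's cutoff, the mean inhibition of sample wells plus 3 SD, cut at about 27% in these data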;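 further: 0% = acetylcholine EC80 with DMSO and 100% = DMSO without agonist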
V1aR counter = agonists of human V1a receptor, primary screen, counter-screen for OXTR agonist project, fluorescence, CHO-V1R cells; Vasopressin V1a receptor (Homo sapiens), P37288; Fluo-8 calcium fluorescence, agonist mode; 0% DMSO, 100% 3 nM vasopressin; activation, % at 3 µM; hit rate 0.25% among 320,000; AID 2797, 2010;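 active means activation above the mean activation of all tested compounds plus 3 SD, per screening run, cut at about 20% in these data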;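 further: signal is peak over basal fluorescence ratio across a 100 second FLIPR read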
Target sequence (P37288 whole entry, looked up): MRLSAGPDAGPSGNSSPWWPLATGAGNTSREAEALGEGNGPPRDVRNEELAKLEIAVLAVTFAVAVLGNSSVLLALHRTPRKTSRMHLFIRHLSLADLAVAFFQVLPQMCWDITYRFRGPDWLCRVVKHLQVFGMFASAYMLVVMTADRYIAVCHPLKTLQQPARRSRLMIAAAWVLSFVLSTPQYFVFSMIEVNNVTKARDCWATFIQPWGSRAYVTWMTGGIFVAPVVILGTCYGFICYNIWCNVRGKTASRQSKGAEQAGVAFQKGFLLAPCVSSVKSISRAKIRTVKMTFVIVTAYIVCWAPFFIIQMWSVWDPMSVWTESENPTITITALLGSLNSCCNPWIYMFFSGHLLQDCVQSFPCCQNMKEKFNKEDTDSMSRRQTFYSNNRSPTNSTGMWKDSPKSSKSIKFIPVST
M4 PAM = human M4 muscarinic receptor positive allosteric modulators, primary screen, CHO-K1 cells, Fluo-8 calcium fluorescence; AID 624126, 2012; hit rate 0.4% among 360,000; Muscarinic acetylcholine receptor M4 (Homo sapiens), P08173; CHO-K1 hM4/Gqi5, ACh EC20; 0% = ACh EC20, 100% = maximal ACh; activation, % at 3 µM;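 active means activation above its plate's cutoff, the mean activation of sample wells plus 3 SD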
OXTR agonist = human OXTR agonists, primary screen, fluorescence, CHO-OTR cells, Fluo-8 calcium | Oxytocin receptor (Homo sapiens), P30559 | Fluo-8 calcium fluorescence; normalized: DMSO 0%, oxytocin 100% | activation, % at 3 µM | hit rate 0.32% among 320,000;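 active means activation above the mean of all tested compounds plus 3 SD, cutoff set per screening run, cut at about 20% in these data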;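 further: peak over basal fluorescence ratio from a 100 s FLIPR kinetic read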
OXTR potentiate = human OXTR potentiators, primary screen, fluorescence, CHO-OTR cells, Fluo-8 calcium | Oxytocin receptor (Homo sapiens), P30559 | Fluo-8 calcium fluorescence, potentiator mode; 0% = oxytocin EC15, 100% = EC100 | activation, % at 3 µM | hit rate 0.061% among 320,000 | AID 2445, 2010;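 active means activation above that plate's cutoff, the mean activation of tested compounds plus 3 SD, cut at about 6.6% in these data, passing the limit was not always enough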;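 further: 100% uses oxytocin at 75 nM as the full agonist control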
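System: human OTR in CHO cells / Also added: sub-maximal oxytocin, roughly EC15 / Control set: EC15 oxytocin low, 75 nM oxytocin high / Schedule: 6 min compound pre-incubation at room temperature, 100 s kinetic read / Compound: single-point 3.0 µM / Replication: singlicate / Technique: Fluo-8 calcium dye fluorescence / Read-out basis: % activation of max/min ratio relative to oxytocin controls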
Numbers without * were called inactive; . = no result given. Shown are actives, neighbours in structure and some others; about 1.5% of the full set was active somewhere.

SMILES | CHRM4 agonist | CHRM4 antagonist | V1aR counter | M4 PAM | OXTR agonist | OXTR potentiate
CCC(=O)c1ccc2c(c1)N(CCCN(C)C)c1ccccc1S2 | 5 | 39* | 3 | -17 | 4 | -3
CCOC(=O)C1CCCN(C(=O)C(CCSC)NC(=O)COc2ccccc2)C1 (stereo unspecified) | 3 | -8 | . | 7 | . | .
CC(=O)Nc1ccc(NC(=O)CSc2ncc(C(=O)Nc3ccc(F)cc3)c(=O)n2C)cc1 | 1 | 8 | 0 | 18* | 1 | -4
COc1ccccc1Oc1ccc(S(=O)(=O)NCc2ccccn2)cc1 | 9 | 9 | 6 | 2 | 9 | -9
Cc1cc(Br)ccc1NC(=O)CN1C(=O)C2C3CC(c4ccccc4)C(C3)C2C1=O (stereo unspecified) | 10 | 28* | 6 | -21 | 14 | -12
O=C(Nc1cc(=O)[nH]c2ncnn12)c1ccco1 | 0 | 14 | 6 | 6 | 0 | -5
CCOc1ccccc1CNCc1ccc(C(=O)O)cc1 | 0 | -5 | 1 | 1 | 0 | 1
CCCCC1(C)NC(=O)N(CC(=O)N2CCc3ccccc32)C1=O (stereo unspecified) | -1 | -8 | -1 | -1 | 2 | -5
O=C1CCC(c2ccccc2)(C2CCN(Cc3ccccc3)CC2)C(=O)N1 (stereo unspecified) | 1 | 99* | 1 | -18 | 0 | -5
COc1ccc([C@H]2CC(=O)C=C(c3ccc(OC(F)(F)F)cc3)C2)cc1 | 0 | -4 | 0 | 9 | 1 | -5
CC(=O)c1cccc(S(=O)(=O)N2CCC(C(=O)O)CC2)c1 | 1 | -6 | 1 | -9 | 1 | -3
Cc1ccc(S(=O)(=O)NCC(=O)N/N=C/c2ccc(Cl)cc2Cl)cc1 | -1 | -3 | -1 | -6 | -3 | -10
CN1CCC(=C2c3ccccc3CC(=O)c3sccc32)CC1 | 6 | 72* | 1 | -17 | 2 | 3
N#C/C(=C/c1ccc(O)cc1)C(=O)NCc1ccc(Cl)cc1 | 6 | 3 | 7 | -7 | 13 | -8
Cc1ccccc1C(=O)NNC(=O)c1cccc(Br)c1 | 2 | -5 | 0 | 5 | 0 | -6
COc1ccc(CCNCc2ccc(-c3ccccc3)cc2)cc1OC | 34* | 7 | . | -11 | . | .
CCOc1ccc(NS(=O)(=O)c2cc(C(=O)N3CC(C)OC(C)C3)ccc2C)cc1 (stereo unspecified) | 0 | -7 | -1 | 13 | -2 | -7
COc1ccccc1OCC(=O)NNC(=O)c1c(-c2ccccc2Cl)noc1C | 2 | -4 | 1 | 2 | 0 | -5
Cc1cc(OCc2cc(C(=O)N3CCC(Oc4cccnc4)CC3)no2)cc(C)c1Cl | 19 | 35* | 8 | -12 | 5 | -18
Cc1ccccc1C(=O)N1CCN(S(=O)(=O)c2cccs2)CC1 | 0 | 27* | -1 | 0 | -1 | -10
CCC1(CC)NC(=O)N(CC(=O)OCC(=O)Nc2cc(C)ccc2C)C1=O | 1 | -13 | -1 | 18* | 0 | -14
CC(=NNc1nc2ccccc2o1)c1ncccn1 | 6 | 58* | . | -1 | . | .
CCN(CC)Cc1ccccc1Sc1ccccc1 | 0 | 53* | 1 | -17 | 0 | -1
CCN(CC)CCNC(=O)c1ccc(NC(=O)c2ccc(S(=O)(=O)N3CCCCCC3)cc2)cc1 | 0 | -7 | 0 | -4 | 0 | -5
O=C(C[C@H]1C(=O)N(CCc2ccccc2)C[C@@H]1c1ccccc1)Nc1ccccc1 | 1 | -4 | . | 5 | . | .
SMILES | CHRM4 agonist | CHRM4 antagonist | V1aR counter | M4 PAM | OXTR agonist | OXTR potentiate
CCN(CC)c1ccc(/C=C(/C#N)c2nc3ccc(C)cc3[nH]2)c(OC(C)C)c1 | 46* | 56* | 50* | -35 | 69* | -14
COc1ccc(-c2cnc(SCC(=O)Nc3ccc4c(c3)OCO4)n2Cc2ccco2)cc1 | 5 | 4 | . | -12 | . | .
O=C(Cc1ccccc1)Nc1nnc(-c2cccc([N+](=O)[O-])c2)s1 | 1 | -4 | 0 | 35* | 1 | 0
CCc1nc2c(OCC(=O)C(C)(C)C)cccn2c1N(C=O)CC(=O)N(C)C | 0 | 2 | . | 0 | . | .
Cc1cccc(NC(=S)NC2CCN(Cc3ccccc3)CC2)c1C | 5 | 5 | 3 | 24* | 2 | -2
O=C(NCC(=O)N(Cc1ccccc1)C(C(=O)NC1CCCC1)c1cccnc1)c1ccco1 (stereo unspecified) | 1 | 2 | -1 | 18* | -1 | -12
CCN(C(=O)c1ccc(NC(C)=O)cc1)c1ccccc1 | 0 | -19 | 1 | 19* | 1 | -2
CC(=O)c1ccc(N2CCN(CC(O)COC(c3ccccc3)c3ccccc3)CC2)cc1 (stereo unspecified) | 6 | 40* | 5 | -22 | 2 | -10
COC(=O)c1sc(NC(C)=O)c(C(=O)OC)c1C | 3 | -7 | 1 | 21* | -1 | -5
O=c1c(Cl)c(N2CCNCC2)cnn1C12CC3CC(CC(C3)C1)C2 | 0 | 31* | -1 | -21 | 0 | -10
CCCNC(=O)C1(C)CCN(C(=O)COCc2ccccc2)C1 (stereo unspecified) | 0 | -1 | . | -4 | . | .
Cc1nc(N)sc1-c1csc(Nc2ccccn2)n1 | 0 | 28* | . | 1 | . | .
O=C(CCN1C(=O)NC2(CCCC2)C1=O)Nc1ccc(Sc2ccc(Br)cc2)cc1 | 4 | -5 | . | -13 | . | .
OCC1(Cc2ccccc2)CCN(CCCC2CCCC2)CC1 | 8 | 49* | 3 | -55 | 2 | -7
Cn1nc(C(F)(F)F)c(/C=N/OC(=O)c2ccccc2Cl)c1SCc1ccccc1Cl | -1 | 67* | 2 | -33 | 2 | -3
CCCCNC(=O)c1sc(=S)n2c1[nH]c(=O)c1ccc(C(=O)NCCc3ccc(OC)c(OC)c3)cc12 | 0 | 4 | 1 | 15 | -1 | -7
CC(C)(C)OC(=O)N1CCN(C(c2ccnc3ccccc23)c2nnnn2-c2ccc3c(c2)OCCO3)CC1 (stereo unspecified) | 7 | 0 | . | 3 | . | .
CN(Cc1ccccc1)C1CCN(Cc2ccccc2[N+](=O)[O-])CC1 | 1 | 48* | 0 | -17 | 1 | -3
